Experiments:
[1] = molecular target: Histone deacetylase 5 (Homo sapiens) (UniProt Q9UQL6); test: Inhibition of full length N-terminal GST-tagged human HDAC5 expressed in baculovirus infected Sf9 insect cells using BPS HDAC class 2a substrate at 10 uM after 30 mins by fluorescence assay relative to control
Summary of the method: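 Run by a contract lab. Compound incubated with HDAC enzyme, substrate, bovine serum albumin and HDAC buffer in duplicate for 30 min at 37 °C. Quenched with HDAC developer, 15 min at room temperature, fluorescence read at ex 360/em 460 nm. Activity taken as (F−Fb)/(Ft−Fb) against blank and solvent control wells; IC50 from curve fitting.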

[2] = molecular target: T1, Protein deacetylase HDAC6 (Homo sapiens, UniProt Q9UBN7); test: Inhibition of full length N-terminal GST-tagged human HDAC6 expressed in baculovirus infected Sf9 insect cells using HDAC substrate 3 after 30 mins by fluorescence assay
T1 sequence (Q9UBN7 whole entry): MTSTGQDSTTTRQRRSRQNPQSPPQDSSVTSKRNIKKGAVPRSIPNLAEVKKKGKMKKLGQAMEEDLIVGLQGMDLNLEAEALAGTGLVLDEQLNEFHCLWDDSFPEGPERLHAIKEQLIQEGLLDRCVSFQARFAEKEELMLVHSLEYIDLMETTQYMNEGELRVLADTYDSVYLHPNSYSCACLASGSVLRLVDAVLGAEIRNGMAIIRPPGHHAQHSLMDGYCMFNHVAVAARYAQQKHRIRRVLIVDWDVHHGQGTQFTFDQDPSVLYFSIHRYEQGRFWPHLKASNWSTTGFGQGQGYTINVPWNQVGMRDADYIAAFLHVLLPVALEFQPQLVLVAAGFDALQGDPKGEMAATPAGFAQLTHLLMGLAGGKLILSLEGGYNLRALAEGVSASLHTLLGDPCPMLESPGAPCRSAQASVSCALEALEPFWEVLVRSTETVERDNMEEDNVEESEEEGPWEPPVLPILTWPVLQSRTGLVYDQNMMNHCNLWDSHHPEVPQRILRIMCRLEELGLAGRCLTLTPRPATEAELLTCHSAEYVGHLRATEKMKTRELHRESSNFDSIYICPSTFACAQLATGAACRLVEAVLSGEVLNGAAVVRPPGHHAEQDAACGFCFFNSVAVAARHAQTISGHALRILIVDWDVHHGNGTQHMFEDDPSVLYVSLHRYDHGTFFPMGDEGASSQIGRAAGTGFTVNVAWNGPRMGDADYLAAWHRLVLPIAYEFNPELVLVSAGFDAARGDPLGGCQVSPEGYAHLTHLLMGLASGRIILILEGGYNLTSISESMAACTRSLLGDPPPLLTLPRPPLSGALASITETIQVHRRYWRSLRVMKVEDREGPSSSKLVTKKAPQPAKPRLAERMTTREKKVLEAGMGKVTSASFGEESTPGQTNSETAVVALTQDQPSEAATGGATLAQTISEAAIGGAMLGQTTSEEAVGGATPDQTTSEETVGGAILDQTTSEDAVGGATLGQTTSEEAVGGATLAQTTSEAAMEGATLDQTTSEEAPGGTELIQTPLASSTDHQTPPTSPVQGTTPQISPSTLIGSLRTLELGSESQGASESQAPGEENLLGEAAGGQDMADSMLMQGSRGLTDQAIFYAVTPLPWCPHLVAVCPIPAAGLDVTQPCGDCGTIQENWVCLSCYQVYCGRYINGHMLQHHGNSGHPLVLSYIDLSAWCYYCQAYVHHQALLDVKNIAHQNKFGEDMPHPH
Summary of the method: (§1)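 Run by a contract lab. Compound incubated with HDAC enzyme, HDAC substrate, BSA and HDAC buffer, in duplicate, at 37 °C for 30 min. Quenched with HDAC developer, then 15 min at room temperature. Percent activity = (F−Fb)/(Ft−Fb), using blank and solvent-control wells. IC50 from curve fitting.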

Homo sapiens = species on record: Homo sapiens; test: Inhibition of class 1 HDAC in human HCT116 cells assessed as hyperacetylation of histone H3 (Lys9/14) measured at 8 hrs post treatment by immunoblot analysis; type: cell-based
Summary of the method: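 Cells in DMEM/10% FBS; 4 × 10^5 cells seeded in 60-mm dishes overnight, then treated for 8 h with 0–10 μM (final) compound or vehicle (1% EtOH). Whole-cell lysates loaded at equal protein (BCA), run on SDS-PAGE, blotted to PVDF and probed with anti-acetyl histone H3 (Lys9/14); β-actin also probed. Chemiluminescent detection.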

Histone deacetylase 1 = Histone deacetylase 1 (Homo sapiens, UniProt Q13547); test: Inhibition of recombinant full length C-terminal His/FLAG-tagged human HDAC1 expressed in baculovirus infected Sf9 insect cells using BPS HDAC substrate 3 after 30 mins by fluorescence assay; summary of the method: as §1
Sequence of Histone deacetylase 1 (Q13547 whole entry): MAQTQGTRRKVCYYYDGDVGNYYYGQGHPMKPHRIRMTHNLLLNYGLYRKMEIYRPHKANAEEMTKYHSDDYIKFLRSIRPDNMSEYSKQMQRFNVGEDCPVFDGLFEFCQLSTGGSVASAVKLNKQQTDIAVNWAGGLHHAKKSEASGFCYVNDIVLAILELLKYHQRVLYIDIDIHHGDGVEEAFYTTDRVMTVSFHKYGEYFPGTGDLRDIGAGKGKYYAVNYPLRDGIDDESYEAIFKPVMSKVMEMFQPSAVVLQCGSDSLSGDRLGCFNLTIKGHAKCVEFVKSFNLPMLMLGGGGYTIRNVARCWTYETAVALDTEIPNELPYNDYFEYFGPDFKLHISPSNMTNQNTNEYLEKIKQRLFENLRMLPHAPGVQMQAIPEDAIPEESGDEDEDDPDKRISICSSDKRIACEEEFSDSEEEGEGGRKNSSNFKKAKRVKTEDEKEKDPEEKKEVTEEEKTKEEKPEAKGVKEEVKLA

Sequence of Histone deacetylase 5 (Homo sapiens) (Q9UQL6 whole entry): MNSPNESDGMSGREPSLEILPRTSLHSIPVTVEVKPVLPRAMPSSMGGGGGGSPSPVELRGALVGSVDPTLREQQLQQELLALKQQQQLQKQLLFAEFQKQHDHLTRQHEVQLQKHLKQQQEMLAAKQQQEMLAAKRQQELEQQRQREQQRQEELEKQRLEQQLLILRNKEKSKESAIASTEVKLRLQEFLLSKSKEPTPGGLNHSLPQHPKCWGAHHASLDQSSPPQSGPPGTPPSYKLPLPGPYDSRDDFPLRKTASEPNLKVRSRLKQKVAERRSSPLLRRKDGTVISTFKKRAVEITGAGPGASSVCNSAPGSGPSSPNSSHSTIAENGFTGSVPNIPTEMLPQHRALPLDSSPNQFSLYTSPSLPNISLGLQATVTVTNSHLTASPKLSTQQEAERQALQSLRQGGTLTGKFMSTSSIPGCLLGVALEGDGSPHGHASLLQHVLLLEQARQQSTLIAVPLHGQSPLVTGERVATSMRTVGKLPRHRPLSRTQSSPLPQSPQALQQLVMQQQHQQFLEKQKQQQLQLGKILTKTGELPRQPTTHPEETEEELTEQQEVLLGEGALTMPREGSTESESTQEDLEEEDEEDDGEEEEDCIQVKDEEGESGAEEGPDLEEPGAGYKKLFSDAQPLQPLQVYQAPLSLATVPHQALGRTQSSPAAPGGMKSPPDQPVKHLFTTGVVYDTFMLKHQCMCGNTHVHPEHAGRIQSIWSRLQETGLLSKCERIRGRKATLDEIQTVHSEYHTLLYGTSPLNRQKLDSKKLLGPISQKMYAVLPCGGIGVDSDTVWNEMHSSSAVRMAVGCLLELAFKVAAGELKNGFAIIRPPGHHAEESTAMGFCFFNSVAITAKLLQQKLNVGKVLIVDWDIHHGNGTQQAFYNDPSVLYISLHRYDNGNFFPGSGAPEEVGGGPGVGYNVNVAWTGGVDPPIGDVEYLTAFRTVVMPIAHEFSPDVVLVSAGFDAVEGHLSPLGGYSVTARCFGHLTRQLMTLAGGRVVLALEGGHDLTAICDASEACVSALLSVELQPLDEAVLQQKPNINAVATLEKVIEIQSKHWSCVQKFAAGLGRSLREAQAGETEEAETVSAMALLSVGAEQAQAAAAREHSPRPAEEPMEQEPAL

SMILES: CC(C)[C@@H]1NC(=O)[C@]2(C)CSC(=N2)c2csc(n2)CNC(=O)C[C@@H](/C=C/CCSCCS)OC1=O
- inhibition [1]: 22%
- IC50 [2]: 2800 nM
- inhibition (Homo sapiens): Dose-dependent effect
- IC50 (Histone deacetylase 1): 40 nM

SMILES: CC(C)[C@@H]1NC(=O)[C@]2(C)CSC(=N2)c2csc(n2)CNC(=O)C[C@@H](/C=C/CCC(=O)NO)OC1=O
- inhibition [1]: 21%
- IC50 [2]: 600 nM
- inhibition (Homo sapiens): Dose-dependent effect
- IC50 (Histone deacetylase 1): 26 nM

Reference: ChEMBL document CHEMBL4020727, “Synthesis and biological evaluation of largazole zinc-binding group analogs” (Bioorg Med Chem, 2017)
